# ChEMBL document CHEMBL4138284, “Biomimetic Stereoselective Sulfa-Michael Addition Leads to Platensimycin and Platencin Sulfur Analogues against Methicillin-Resistant Staphylococcus aureus” (J Nat Prod, 2018)
# Tested on: Staphylococcus aureus
# Experiment: Antibacterial activity against methicillin-resistant Staphylococcus aureus isolate 7 incubated overnight by agar dilution method
# Format: functional
# Procedure, shortened: (§1)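 MIC by agar dilution. Strains were grown overnight in LB broth and diluted, then about 10^4 CFU (2 μL spots) were spotted onto LB agar plates containing test compound at 0.5 to 8 μg mL−1 agar. Plates were incubated overnight at 37 °C and inspected for growth. Clinical MSSA and MRSA isolates came from local hospitals.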
row,SMILES,MIC [µg/mL]
1,C[C@]12C[C@]34C[C@@H]1C[C@H](O2)[C@H]3[C@](C)(CCC(=O)Nc1c(O)ccc(C(=O)O)c1O)C(=O)C[C@@H]4SC(=O)Cc1ccc(F)cc1,4
2,C[C@]12C[C@]34C[C@@H]1C[C@H](O2)[C@H]3[C@](C)(CCC(=O)Nc1c(O)ccc(C(=O)O)c1O)C(=O)C[C@@H]4SC(=O)c1ccccc1F,2
3,C[C@]12C[C@]34C[C@@H]1C[C@H](O2)[C@H]3[C@](C)(CCC(=O)Nc1c(O)ccc(C(=O)O)c1O)C(=O)C[C@@H]4SC(=O)c1ccc([N+](=O)[O-])cc1,2

# Tested on: Staphylococcus aureus
# Experiment: Antibacterial activity against methicillin-resistant Staphylococcus aureus isolate 5 incubated overnight by agar dilution method
# Format: functional
# Procedure, shortened: as §1
row,SMILES,MIC [µg/mL]
1,C[C@]12C[C@]34C[C@@H]1C[C@H](O2)[C@H]3[C@](C)(CCC(=O)Nc1c(O)ccc(C(=O)O)c1O)C(=O)C[C@@H]4SC(=O)Cc1ccc(F)cc1,2
2,C[C@]12C[C@]34C[C@@H]1C[C@H](O2)[C@H]3[C@](C)(CCC(=O)Nc1c(O)ccc(C(=O)O)c1O)C(=O)C[C@@H]4SC(=O)c1ccccc1F,2
3,C[C@]12C[C@]34C[C@@H]1C[C@H](O2)[C@H]3[C@](C)(CCC(=O)Nc1c(O)ccc(C(=O)O)c1O)C(=O)C[C@@H]4SC(=O)c1ccc([N+](=O)[O-])cc1,2

# Tested on: Staphylococcus aureus
# Experiment: Antibacterial activity against methicillin-sensitive Staphylococcus aureus isolate 4 incubated overnight by agar dilution method
# Format: functional
# Procedure, shortened: as §1
row,SMILES,MIC [µg/mL]
1,C[C@]12C[C@]34C[C@@H]1C[C@H](O2)[C@H]3[C@](C)(CCC(=O)Nc1c(O)ccc(C(=O)O)c1O)C(=O)C[C@@H]4SC(=O)Cc1ccc(F)cc1,1
2,C[C@]12C[C@]34C[C@@H]1C[C@H](O2)[C@H]3[C@](C)(CCC(=O)Nc1c(O)ccc(C(=O)O)c1O)C(=O)C[C@@H]4SC(=O)c1ccccc1F,1
3,C[C@]12C[C@]34C[C@@H]1C[C@H](O2)[C@H]3[C@](C)(CCC(=O)Nc1c(O)ccc(C(=O)O)c1O)C(=O)C[C@@H]4SC(=O)c1ccc([N+](=O)[O-])cc1,1

# Tested on: Staphylococcus aureus
# Experiment: Antibacterial activity against methicillin-resistant Staphylococcus aureus isolate 8 incubated overnight by agar dilution method
# Format: functional
# Procedure, shortened: as §1
row,SMILES,MIC [µg/mL]
1,C[C@]12C[C@]34C[C@@H]1C[C@H](O2)[C@H]3[C@](C)(CCC(=O)Nc1c(O)ccc(C(=O)O)c1O)C(=O)C[C@@H]4SC(=O)Cc1ccc(F)cc1,2
2,C[C@]12C[C@]34C[C@@H]1C[C@H](O2)[C@H]3[C@](C)(CCC(=O)Nc1c(O)ccc(C(=O)O)c1O)C(=O)C[C@@H]4SC(=O)c1ccccc1F,1
3,C[C@]12C[C@]34C[C@@H]1C[C@H](O2)[C@H]3[C@](C)(CCC(=O)Nc1c(O)ccc(C(=O)O)c1O)C(=O)C[C@@H]4SC(=O)c1ccc([N+](=O)[O-])cc1,1

# Tested on: Staphylococcus aureus
# Experiment: Antibacterial activity against methicillin-sensitive Staphylococcus aureus isolate 2 incubated overnight by agar dilution method
# Format: functional
# Procedure, shortened: as §1
row,SMILES,MIC [µg/mL]
1,C[C@]12C[C@]34C[C@@H]1C[C@H](O2)[C@H]3[C@](C)(CCC(=O)Nc1c(O)ccc(C(=O)O)c1O)C(=O)C[C@@H]4SC(=O)Cc1ccc(F)cc1,1
2,C[C@]12C[C@]34C[C@@H]1C[C@H](O2)[C@H]3[C@](C)(CCC(=O)Nc1c(O)ccc(C(=O)O)c1O)C(=O)C[C@@H]4SC(=O)c1ccccc1F,1
3,C[C@]12C[C@]34C[C@@H]1C[C@H](O2)[C@H]3[C@](C)(CCC(=O)Nc1c(O)ccc(C(=O)O)c1O)C(=O)C[C@@H]4SC(=O)c1ccc([N+](=O)[O-])cc1,1

# Tested on: Staphylococcus aureus
# Experiment: Antibacterial activity against methicillin-resistant Staphylococcus aureus isolate 9 incubated overnight by agar dilution method
# Format: functional
# Procedure, shortened: as §1
row,SMILES,MIC [µg/mL]
1,C[C@]12C[C@]34C[C@@H]1C[C@H](O2)[C@H]3[C@](C)(CCC(=O)Nc1c(O)ccc(C(=O)O)c1O)C(=O)C[C@@H]4SC(=O)Cc1ccc(F)cc1,2
2,C[C@]12C[C@]34C[C@@H]1C[C@H](O2)[C@H]3[C@](C)(CCC(=O)Nc1c(O)ccc(C(=O)O)c1O)C(=O)C[C@@H]4SC(=O)c1ccccc1F,1
3,C[C@]12C[C@]34C[C@@H]1C[C@H](O2)[C@H]3[C@](C)(CCC(=O)Nc1c(O)ccc(C(=O)O)c1O)C(=O)C[C@@H]4SC(=O)c1ccc([N+](=O)[O-])cc1,1

# Tested on: Staphylococcus aureus
# Experiment: Antibacterial activity against methicillin-resistant Staphylococcus aureus isolate 10 incubated overnight by agar dilution method
# Format: functional
# Procedure, shortened: as §1
row,SMILES,MIC [µg/mL]
1,C[C@]12C[C@]34C[C@@H]1C[C@H](O2)[C@H]3[C@](C)(CCC(=O)Nc1c(O)ccc(C(=O)O)c1O)C(=O)C[C@@H]4SC(=O)Cc1ccc(F)cc1,2
2,C[C@]12C[C@]34C[C@@H]1C[C@H](O2)[C@H]3[C@](C)(CCC(=O)Nc1c(O)ccc(C(=O)O)c1O)C(=O)C[C@@H]4SC(=O)c1ccccc1F,1
3,C[C@]12C[C@]34C[C@@H]1C[C@H](O2)[C@H]3[C@](C)(CCC(=O)Nc1c(O)ccc(C(=O)O)c1O)C(=O)C[C@@H]4SC(=O)c1ccc([N+](=O)[O-])cc1,1

# Tested on: Staphylococcus aureus
# Experiment: Antibacterial activity against methicillin-sensitive Staphylococcus aureus isolate 1 incubated overnight by agar dilution method
# Format: functional
# Procedure, shortened: as §1
row,SMILES,MIC [µg/mL]
1,C[C@]12C[C@]34C[C@@H]1C[C@H](O2)[C@H]3[C@](C)(CCC(=O)Nc1c(O)ccc(C(=O)O)c1O)C(=O)C[C@@H]4SC(=O)Cc1ccc(F)cc1,2
2,C[C@]12C[C@]34C[C@@H]1C[C@H](O2)[C@H]3[C@](C)(CCC(=O)Nc1c(O)ccc(C(=O)O)c1O)C(=O)C[C@@H]4SC(=O)c1ccccc1F,1
3,C[C@]12C[C@]34C[C@@H]1C[C@H](O2)[C@H]3[C@](C)(CCC(=O)Nc1c(O)ccc(C(=O)O)c1O)C(=O)C[C@@H]4SC(=O)c1ccc([N+](=O)[O-])cc1,1

# Tested on: Staphylococcus aureus
# Experiment: Antibacterial activity against Staphylococcus aureus ATCC 29213 incubated overnight by agar dilution method
# Format: functional
# Procedure, shortened: as §1
row,SMILES,MIC [µg/mL]
1,C[C@]12C[C@]34C[C@@H]1C[C@H](O2)[C@H]3[C@](C)(CCC(=O)Nc1c(O)ccc(C(=O)O)c1O)C(=O)C[C@@H]4SC(=O)Cc1ccc(F)cc1,2
2,C[C@]12C[C@]34C[C@@H]1C[C@H](O2)[C@H]3[C@](C)(CCC(=O)Nc1c(O)ccc(C(=O)O)c1O)C(=O)C[C@@H]4SC(=O)c1ccccc1F,1
3,C[C@]12C[C@]34C[C@@H]1C[C@H](O2)[C@H]3[C@](C)(CCC(=O)Nc1c(O)ccc(C(=O)O)c1O)C(=O)C[C@@H]4SC(=O)c1ccc([N+](=O)[O-])cc1,1

# Tested on: Staphylococcus aureus
# Experiment: Antibacterial activity against methicillin-sensitive Staphylococcus aureus isolate 3 incubated overnight by agar dilution method
# Format: functional
# Procedure, shortened: as §1
row,SMILES,MIC [µg/mL]
1,C[C@]12C[C@]34C[C@@H]1C[C@H](O2)[C@H]3[C@](C)(CCC(=O)Nc1c(O)ccc(C(=O)O)c1O)C(=O)C[C@@H]4SC(=O)Cc1ccc(F)cc1,2
2,C[C@]12C[C@]34C[C@@H]1C[C@H](O2)[C@H]3[C@](C)(CCC(=O)Nc1c(O)ccc(C(=O)O)c1O)C(=O)C[C@@H]4SC(=O)c1ccccc1F,1
3,C[C@]12C[C@]34C[C@@H]1C[C@H](O2)[C@H]3[C@](C)(CCC(=O)Nc1c(O)ccc(C(=O)O)c1O)C(=O)C[C@@H]4SC(=O)c1ccc([N+](=O)[O-])cc1,1

# Tested on: Staphylococcus aureus
# Experiment: Antibacterial activity against methicillin-resistant Staphylococcus aureus isolate 6 incubated overnight by agar dilution method
# Format: functional
# Procedure, shortened: as §1
row,SMILES,MIC [µg/mL]
1,C[C@]12C[C@]34C[C@@H]1C[C@H](O2)[C@H]3[C@](C)(CCC(=O)Nc1c(O)ccc(C(=O)O)c1O)C(=O)C[C@@H]4SC(=O)Cc1ccc(F)cc1,2
2,C[C@]12C[C@]34C[C@@H]1C[C@H](O2)[C@H]3[C@](C)(CCC(=O)Nc1c(O)ccc(C(=O)O)c1O)C(=O)C[C@@H]4SC(=O)c1ccccc1F,1
3,C[C@]12C[C@]34C[C@@H]1C[C@H](O2)[C@H]3[C@](C)(CCC(=O)Nc1c(O)ccc(C(=O)O)c1O)C(=O)C[C@@H]4SC(=O)c1ccc([N+](=O)[O-])cc1,1

# Tested on: Staphylococcus aureus
# Experiment: Antibacterial activity against methicillin-resistant Staphylococcus aureus isolate 11 incubated overnight by agar dilution method
# Format: functional
# Procedure, shortened: as §1
row,SMILES,MIC [µg/mL]
1,C[C@]12C[C@]34C[C@@H]1C[C@H](O2)[C@H]3[C@](C)(CCC(=O)Nc1c(O)ccc(C(=O)O)c1O)C(=O)C[C@@H]4SC(=O)Cc1ccc(F)cc1,4
2,C[C@]12C[C@]34C[C@@H]1C[C@H](O2)[C@H]3[C@](C)(CCC(=O)Nc1c(O)ccc(C(=O)O)c1O)C(=O)C[C@@H]4SC(=O)c1ccccc1F,2
3,C[C@]12C[C@]34C[C@@H]1C[C@H](O2)[C@H]3[C@](C)(CCC(=O)Nc1c(O)ccc(C(=O)O)c1O)C(=O)C[C@@H]4SC(=O)c1ccc([N+](=O)[O-])cc1,8
